Source: ChEMBL document CHEMBL1122640, “Studies on heterocyclic compounds. 6. Synthesis and analgesic and antiinflammatory activities of 3,4-dimethylpyrano[2,3-c]pyrazol-6-one derivatives” (J Med Chem, 1984)

How the values were obtained:
Mus musculus = species: Mus musculus; assay: Compound was tested for […] activity by phenylquinone writhing method in mice.; type: functional
In short: (§1)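 Phenylquinone (0.03% in 5% aqueous ethanol, 10 mL/kg ip) given to female ddN mice (18-22 g); test drug given orally 30 min beforehand. Writhes counted over 15 min, starting 5 min after phenylquinone. Five to ten mice per dose; values given with range and n.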

Rattus norvegicus [1] = assay: Antiinflammatory activity, % inhibition was reported 3 hr after carrageenan injection in the hind paw edema test in rats: dose=80 mg/kg.; type: functional
In short: (§2)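 Male Wistar rats (90-120 g); paw edema raised by subcutaneous injection of 0.1 mL 1% carrageenin into the hind foot pad. Drug given orally at 80 mg/kg. Swelling inhibition read 3 h after carrageenin and compared with vehicle control for significance.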

[2] = Acute lethal toxicity on day 7 was determined; type: organism-based; details: mouse, in vivo
Mus sp. = assay: Analgesic activity by phenylquinone writhing method in mice after peroral administration; type: functional; details: po; in short: as §1
Rattus norvegicus [3] = assay: Antiinflammatory activity, % inhibition was reported 3 hr after carrageenan injection in the hind paw edema test in rats: dose=80 mg/kg; type: functional; in short: as §2
Rattus norvegicus [4] = assay: Compound was tested for antiinflammatory activity and the % inhibition was reported 3 hr after carrageenan injection in the hind paw edema test in rats: dose=80 mg/kg; type: functional; in short: as §2
Rattus norvegicus [5] = assay: Compound was tested for antiinflammatory activity and the % inhibition was reported 3 h after carrageenan injection in the hind paw edema test in rats: dose=40 mg/kg, p.o.; type: functional; details: po
In short: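 Male Wistar rats (90-120 g) given 0.1 mL 1% carrageenin subcutaneously into the hind foot pad. Drug given po at 40 mg/kg. Edema inhibition read at 3 h after carrageenin and compared with vehicle control.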

CCCCCn1nc(C)c2c(C)cc(=O)oc21
ED50 (Mus musculus): > 100 mg/kg | inhibition in vivo at 80 mg/kg (Rattus norvegicus [1]): 3.5%

Cc1cc(=O)oc2nn(C)c(C)c12
ED50 (Mus musculus): 6.09 mg/kg | LD50 at 7 day [2]: 250 mg/kg | inhibition in vivo at 80 mg/kg (Rattus norvegicus [1]): 3.3%

CCCCn1nc(C)c2c(C)cc(=O)oc21
ED50 (Mus musculus): > 100 mg/kg | inhibition in vivo at 80 mg/kg (Rattus norvegicus [1]): -0.9%

Cc1cc(=O)oc2c1c(C)nn2CCO
ED50 (Mus musculus): 100 mg/kg | inhibition in vivo at 80 mg/kg (Rattus norvegicus [1]): -0.9%

CCCCCn1nc2oc(=O)cc(C)c2c1C
ED50 (Mus musculus): 60.6 mg/kg | inhibition in vivo at 80 mg/kg (Rattus norvegicus [1]): -5.4%

Cc1cc(=O)oc2c1c(CC(=O)O)nn2C
ED50 (Mus musculus): > 100 mg/kg | inhibition in vivo at 80 mg/kg (Rattus norvegicus [1]): -3.1%

CCCCn1nc2oc(=O)cc(C)c2c1C
ED50 (Mus musculus): > 100 mg/kg | inhibition in vivo at 80 mg/kg (Rattus norvegicus [1]): -3.1%

CCn1nc(C)c2c(C)cc(=O)oc21
ED50 (Mus musculus): 24.9 mg/kg | inhibition in vivo at 80 mg/kg (Rattus norvegicus [1]): 12.1%

Cc1cc(O)oc2nnc(CC(=O)O)c1-2
ED50 (Mus musculus): > 100 mg/kg | inhibition in vivo at 80 mg/kg (Rattus norvegicus [1]): 6.4%

CCOC(=O)Cc1nnc2oc(O)cc(C)c1-2
ED50 (Mus musculus): > 100 mg/kg | inhibition in vivo at 80 mg/kg (Rattus norvegicus [1]): -4.1%

Cc1cc(=O)oc2nn(CCCl)c(C)c12
ED50 (Mus sp.): 56 mg/kg | inhibition in vivo at 80 mg/kg (Rattus norvegicus [1]): -2.1%

Cc1cc(=O)oc2c1c(C)nn2C(C)C
ED50 (Mus musculus): > 100 mg/kg | inhibition in vivo at 80 mg/kg (Rattus norvegicus [1]): 1.1%

Cc1cc(=O)oc2c1c(C)nn2C
ED50 (Mus musculus): 11.6 mg/kg | LD50 at 7 day [2]: > 1500 mg/kg | inhibition in vivo at 80 mg/kg (Rattus norvegicus [1]): 4.7%

Cc1cc(=O)oc2nn(CCN3CCOCC3)c(C)c12
ED50 (Mus musculus): > 100 mg/kg | inhibition in vivo at 80 mg/kg (Rattus norvegicus [1]): 4.4%

CCOC(=O)Cc1nn(C)c2oc(=O)cc(C)c12
ED50 (Mus musculus): > 100 mg/kg | inhibition in vivo at 80 mg/kg (Rattus norvegicus [1]): -3.1%

Cc1cc(=O)oc2nn(C(C)C)c(C)c12
ED50 (Mus musculus): 35.3 mg/kg | inhibition in vivo at 80 mg/kg (Rattus norvegicus [1]): 3.7%

CCn1nc2oc(=O)cc(C)c2c1C
ED50 (Mus musculus): 14.6 mg/kg | inhibition in vivo at 80 mg/kg (Rattus norvegicus [3]): 13.1%

CCCn1nc2oc(=O)cc(C)c2c1C
ED50 (Mus musculus): 72.6 mg/kg | inhibition in vivo at 80 mg/kg (Rattus norvegicus [1]): 4.9%

CCCn1nc(C)c2c(C)cc(=O)oc21
ED50 (Mus musculus): 54.3 mg/kg | inhibition in vivo at 80 mg/kg (Rattus norvegicus [1]): -0.6%

CC(=O)n1nc2oc(=O)cc(C)c2c1C
ED50 (Mus sp.): 12.2 mg/kg | inhibition in vivo at 80 mg/kg (Rattus norvegicus [1]): 4.5%

Cc1cc(=O)oc2nn(C(=O)c3ccccc3)c(C)c12
ED50 (Mus sp.): 35 mg/kg | inhibition in vivo at 80 mg/kg (Rattus norvegicus [1]): 11.9%

Cc1cc(=O)oc2nn(CCO)c(C)c12
ED50 (Mus musculus): > 100 mg/kg | inhibition in vivo at 80 mg/kg (Rattus norvegicus [1]): 1.8%

Cc1cc(=O)oc2nn(C(=O)c3ccco3)c(C)c12
ED50 (Mus sp.): 74.3 mg/kg | inhibition in vivo at 80 mg/kg (Rattus norvegicus [1]): 2.2%

CCN(CC)CCn1nc2oc(=O)cc(C)c2c1C
ED50 (Mus musculus): 100 mg/kg | inhibition in vivo at 80 mg/kg (Rattus norvegicus [4]): 17%

Cc1cc(=O)oc2nn(C(=O)CCl)c(C)c12
ED50 (Mus sp.): > 100 mg/kg | inhibition in vivo at 80 mg/kg (Rattus norvegicus [1]): 5.2%

Cc1c(N(C)C)c(=O)n(-c2ccccc2)n1C [AMINOPYRINE]
ED50 (Mus musculus): 19.2 mg/kg | inhibition in vivo at 80 mg/kg (Rattus norvegicus [4]): 17.5%

CC(=O)Oc1ccccc1C(=O)O [ASPIRIN]
ED50 (Mus sp.): > 100 mg/kg

CC(C)Cc1ccc(C(C)C(=O)O)cc1 (centres undefined) [IBUPROFEN]
ED50 (Mus musculus): 50 mg/kg | inhibition in vivo at 80 mg/kg (Rattus norvegicus [4]): 39%

Cc1cccc(Nc2ccccc2C(=O)O)c1C [MEFENAMIC ACID]
ED50 (Mus musculus): 45.9 mg/kg | inhibition in vivo at 40 mg/kg (Rattus norvegicus [5]): 33.1%
